Broadly, the IC50 is the concentration at which inhibition is half-maximal.

Data set [1] relates to A549. In words: Inhibition of AKT activation in human A549 cells assessed as reduction in c-myc protein expression at 50 to 400 nM after 24 hrs by Western blot analysis. Type of data set: cell-based. The method, boiled down:
(§1)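 A549 cells plated at 3 × 10^5 per 60 mm dish, grown 24 h, then exposed to a concentration series for 24 h. Lysed in boiling SDS sample buffer with NaF and orthovanadate; protein by BCA; 25–50 µg run on 8–15% SDS-PAGE, transferred to PVDF, blocked in 5% milk/PBST, primary antibodies overnight at 4 °C, secondary 1–2 h, ECL detection.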
(In general: In western blotting, separated proteins are transferred to a membrane and probed.)

The next data set relates to HCT-116. In words: Cytotoxicity against human HCT116 cells after 72 hrs by SRB assay. It counts as functional, cell-based. The note with it: HCT-116, 72 h. The method, boiled down:
(§2)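 SRB growth assay: 5 × 10^3 cells/well exposed to a concentration series for 72 h; fixed in 10% TCA 30 min at 4 °C, stained with 0.4% SRB in 1% acetic acid 30 min, dye dissolved in 10 mM Tris pH 10.0, absorbance at 515 nm. Viability relative to vehicle control; IC50 by non-linear regression; at least three experiments. A549-Pa is a paclitaxel-resistant A549 subline.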

In data set [2] the test system is A549. In words: Cell cycle arrest in human A549 cells assessed as accumulation at G0/G1 phase at 400 nM after 24 hrs by flow cytometry (reference value: 62.38 %). Type of data set: functional. (In general: In flow cytometry, cells or beads pass a laser one at a time.)
The target of data set [3] is T1, ATP-dependent translocase ABCB1 (Homo sapiens, UniProt P08183). In words: Inhibition of P-gp activity in human paclitaxel-resistant A549 cells potentiation of 5 uM paclitaxel-induced cytotoxicity at 0.1 uM by SRB assay. The following applies: a549, 0.1 µM. Type of data set: cell-based. The method, boiled down:
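A549-Pa cells plated at 5 × 10^4 cells/well and co-treated for 48 h with the compound (0–200 nM) plus paclitaxel or gefitinib; growth inhibition by SRB assay. Combination index computed at the 50% inhibition level as CI = D1/(Dx)1 + D2/(Dx)2, comparing combined versus single-agent concentrations.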
In general terms: The SRB assay estimates cell density from bound dye.

The subject of data set [4] is A549. In words: Inhibition of MDR-1 gene expression in human paclitaxel-resistant A549 cells at 50 to 200 nM after 48 hrs by RT-PCR analysis. Type of data set: functional, cell-based. The method, boiled down:
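A549-Pa cells (1 × 10^5 per 100 mm dish) exposed for 48 h; RNA isolated with TRI reagent, 1 µg reverse-transcribed with AMV RT and oligo(dT)15. MDR-1 amplified with specific primers: 94 °C 4 min; 35 cycles of 94 °C 30 s, 55 °C 30 s, 72 °C 30 s; 72 °C 5 min. Products resolved on 2% agarose, SYBR Safe stained.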

The test system of data set [5] is A549. In words: Cell cycle arrest in human A549 cells assessed as accumulation at G2/M phase at 50 nM after 24 hrs by flow cytometry (reference value: 22.84 %). It counts as functional.
For data set [6], the system named is A549. In words: Cytotoxicity against human paclitaxel-resistant A549 cells after 72 hrs by SRB assay. The following applies: A549, 72 h. It counts as functional, cell-based. The method, boiled down: as §2
The test system of data set [7] is A549. In words: Inhibition of P-gp protein expression level in human paclitaxel-resistant A549 cells at 50 to 200 nM after 48 hrs by Western blot analysis. Type of data set: functional, cell-based. The method, boiled down:
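A549-Pa cells, with parent A549 for comparison, were exposed to compound for 48 h. Lysates were made in boiling SDS sample buffer and protein measured by BCA. Equal protein (25–50 µg) was run on 8–15% SDS-PAGE, transferred to PVDF and blocked in 5% milk/PBST. Anti-P-gp primary was applied overnight at 4 °C, then secondary antibody and ECL detection.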

For data set [8], the target named is T1, ATP-dependent translocase ABCB1. In words: Inhibition of P-gp activity in human paclitaxel-resistant A549 cells assessed as rhodamine 123 accumulation at 200 nM after 72 hrs by FACS analysis (reference value: 14.4 %). Type of data set: cell-based. Set-up: scale not given: the % may be the effect or the level left. The following applies: a549, 72 h, 0.2 µM.

For a further data set, the system named is Mus musculus. In words: Toxicity in paclitaxel-resistant human A549 cells xenografted athymic nu/nu BALB/c mouse assessed as body weight change at 5 to 10 mg/kg, ip administered 3 times a week. It counts as organism-based. Set-up: dose 5-10 mg/kg, route intraperitoneal. The following applies: in vivo. The method, boiled down:
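Six-week-old female BALB/c nu/nu mice received 2 × 10^6 A549-Pa cells in 0.1 mL RPMI subcutaneously in the right flank. Dosing began at 95–100 mm3 tumor volume, with five mice per group randomized. Compound in 1% cremophore/PBS was given intraperitoneally three times weekly; controls received equal vehicle volume. Body weight and overt toxicity were monitored.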

Data set [9] has as its system A549. In words: Cell cycle arrest in human A549 cells assessed as accumulation at G2/M phase at 200 nM after 24 hrs by flow cytometry (reference value: 22.84 %). Type of data set: functional.
Data set [10] relates to A549. In words: Antitumor activity against human A549 cells xenografted in athymic nu/nu BALB/c mouse assessed as inhibition of tumor growth at 5 mg/kg, ip administered 35 days post-implantation 3 times a week relative to control. Type of data set: functional. The note with it: 840 h, route intraperitoneal, read-out: TGI. The method, boiled down: (§3)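 Female athymic BALB/c nu/nu mice, six weeks old; 2 × 10^6 A549 or A549-Pa cells in 0.1 mL RPMI injected s.c. into right flank on day 0. Dosing began at 95–100 mm3 tumour volume: drug in 1% cremophore in PBS given i.p. three times weekly; controls got vehicle; five mice/group. Tumour volume tracked every 3–5 days; tumours excised and weighed at end; sections immunostained for Ki-67.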

Data set [11] concerns A549. In words: Inhibition of AKT/mTOR signaling in human A549 cells assessed as inhibition of 4E-BP1 phosphorylation at 50 to 400 nM after 24 hrs by Western blot analysis. Type of data set: cell-based. The method, boiled down:
as §1

Data set [12] deals with A549. In words: Cell cycle arrest in human A549 cells assessed as accumulation at G0/G1 phase at 50 nM after 24 hrs by flow cytometry (reference value: 62.38 %). It counts as functional.
The subject of data set [13] is A549. In words: Cell cycle arrest in human A549 cells assessed as accumulation at sub-G1 phase at 50 nM after 24 hrs by flow cytometry (reference value: 1.40 %). It counts as functional.
The next data set relates to SNU-638. In words: Cytotoxicity against human SNU638 cells after 72 hrs by SRB assay. Type of data set: functional, cell-based. The following applies: SNU-638, 72 h. The method, boiled down:
as §2

Data set [14] deals with A549. In words: Cell cycle arrest in human A549 cells assessed as accumulation at sub-G1 phase at 100 nM after 24 hrs by flow cytometry (reference value: 1.40 %). Type of data set: functional.
In data set [15] the test system is A549. In words: Antitumor activity against paclitaxel-resistant human A549 cells xenografted in athymic nu/nu BALB/c mouse assessed as inhibition of tumor growth at 10 mg/kg, ip administered 35 days post-implantation 3 times a week relative to control. It counts as functional. The following applies: 840 h, route intraperitoneal, read-out: TGI. The method, boiled down: as §3

Data set [16] concerns A549. In words: Cell cycle arrest in human A549 cells assessed as accumulation at S phase at 400 nM after 24 hrs by flow cytometry (reference value: 13.38 %). Type of data set: functional.
In data set [17] the test system is A549. In words: Antitumor activity against paclitaxel-resistant human A549 cells xenografted in ip dosed athymic nu/nu BALB/c mouse assessed as inhibition of P-gp expression administered 35 days post-implantation 3 times a week by immunohistochemistry. Type of data set: functional, organism-based. The method, boiled down: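 A549-Pa (paclitaxel-resistant) xenografts in female athymic BALB/c nu/nu mice, grown s.c. in right flank and treated i.p. three times weekly in 1% cremophore/PBS once tumours reached 95–100 mm3. Excised tumour sections incubated overnight at 4 °C with P-glycoprotein antibody, detected by HRP-polymer system, hematoxylin counterstain, viewed by microscopy.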

The test system of the next data set is SK-HEP1. In words: Cytotoxicity against human SKHEP1 cells after 72 hrs by SRB assay. It counts as functional, cell-based. The note with it: SK-HEP1, 72 h. The method, boiled down: as §2
Data set [18] relates to A549. In words: Cytotoxicity against human A549 cells after 72 hrs by SRB assay. Type of data set: functional, cell-based. The following applies: A549, 72 h. The method, boiled down: as §2

Activity calls are given as the source filed them. The calls are words filed in the database; no cut-off is given here.

T1 sequence (P08183 whole entry): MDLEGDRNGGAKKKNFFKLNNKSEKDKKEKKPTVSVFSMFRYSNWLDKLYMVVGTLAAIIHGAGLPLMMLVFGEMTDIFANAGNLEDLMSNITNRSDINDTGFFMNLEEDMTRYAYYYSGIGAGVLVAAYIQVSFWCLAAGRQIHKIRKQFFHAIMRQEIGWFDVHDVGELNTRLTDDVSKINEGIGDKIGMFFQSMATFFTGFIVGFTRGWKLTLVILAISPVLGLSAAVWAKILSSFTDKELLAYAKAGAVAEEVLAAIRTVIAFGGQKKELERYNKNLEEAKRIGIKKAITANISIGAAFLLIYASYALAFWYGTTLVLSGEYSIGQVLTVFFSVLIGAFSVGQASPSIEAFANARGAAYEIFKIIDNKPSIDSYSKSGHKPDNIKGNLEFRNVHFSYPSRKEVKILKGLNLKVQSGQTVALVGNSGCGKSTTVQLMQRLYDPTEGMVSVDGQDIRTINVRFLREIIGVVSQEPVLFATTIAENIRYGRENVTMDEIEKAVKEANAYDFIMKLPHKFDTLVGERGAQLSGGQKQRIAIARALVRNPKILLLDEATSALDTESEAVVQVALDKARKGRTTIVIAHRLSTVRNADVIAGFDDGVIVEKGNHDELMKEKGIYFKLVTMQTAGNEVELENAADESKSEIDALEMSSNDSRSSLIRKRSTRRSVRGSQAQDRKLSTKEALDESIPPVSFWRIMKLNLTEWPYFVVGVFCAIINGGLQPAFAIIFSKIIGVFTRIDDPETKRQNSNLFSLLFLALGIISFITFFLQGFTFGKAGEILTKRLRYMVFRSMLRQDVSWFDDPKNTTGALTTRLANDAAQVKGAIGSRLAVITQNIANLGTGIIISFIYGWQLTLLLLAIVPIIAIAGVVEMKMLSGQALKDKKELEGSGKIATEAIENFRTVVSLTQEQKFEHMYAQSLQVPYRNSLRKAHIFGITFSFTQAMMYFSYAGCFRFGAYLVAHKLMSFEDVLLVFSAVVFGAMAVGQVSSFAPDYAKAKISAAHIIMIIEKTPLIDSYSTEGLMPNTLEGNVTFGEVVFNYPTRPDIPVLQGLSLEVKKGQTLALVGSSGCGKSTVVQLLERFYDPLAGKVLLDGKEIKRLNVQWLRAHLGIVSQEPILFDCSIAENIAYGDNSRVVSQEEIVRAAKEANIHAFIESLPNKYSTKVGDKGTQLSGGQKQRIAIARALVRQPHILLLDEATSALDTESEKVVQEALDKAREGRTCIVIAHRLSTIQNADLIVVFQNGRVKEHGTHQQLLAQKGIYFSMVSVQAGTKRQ

As for `COc1ccc2c3c(c4cc(OC)c(OC)cc4c2c1)C[C@@]1(CO)CCCN1C3`, the inhibition result in the data set on A549 [1], with A549 [4], in the data set with A549 [7] and with A549 [11] was “Active” in each case. The IC50 in the data set with HCT-116 came out at 0.06 µM; with A549 [6], 0.2 µM; in the data set on SNU-638, 0.08 µM; in the data set with SK-HEP1 it was 0.06 µM; in the data set on A549 [18] it was 0.12 µM. In addition, the Activity is on record as 67.01% with A549 [2]; 20.71% with A549 [5]; 37.1% in [8]; “Non-toxic” with Mus musculus; 18.33% in the data set with A549 [9]; 66.07% in the data set with A549 [12]. Besides, the figures for the Activity with A549 [13], with A549 [14] and in the data set with A549 [16] were 1.13%, 2.31% and 11.37%, respectively. Moreover, in [3], the “fractional inhibitory concentration index (FICI)” value was 0.391. In addition, in the data set on A549 [10], the inhibition in vivo at 5 mg/kg came out at 54.9%. In the data set with A549 [15], the inhibition in vivo at 10 mg/kg turned out to be 54.8%. In addition, the inhibition entry in the data set on A549 [17] is “Dose-dependent effect”.

(Values after ChEMBL document CHEMBL2346587, “Design, synthesis, and evaluation of a water-soluble antofine analogue with high antiproliferative and antitumor activity” (Bioorg Med Chem, 2013).)
